Experimental data from publication PMC6541004 (Antiviral research, 2018).
Read-outs that look alike come from different tables or passages of the source. One block for each compound: values may come before it.

Key:
[1] = biological target: DENV2 NS2B-NS3pro (Dengue virus type 2, UniProt P14340); assay: In vitro protease assay; type: biochemical
[2] = system: DENV2; assay: Plaque assay of DENV2 infectivity; type: cell-based; conditions: Dengue virus, DENV2, read-out: EC50 (PFU)
[3] = system: oleic acid-induced LD in DENV2 infected BHK-21 cells; assay: Oil Red O staining of lipid droplets; type: cell-based; conditions: 0.1 mM oleic acid-BSA, 5 μM, 24 h, absorbance at 405 nm
Summary of the method: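 BHK-21 cells in MEM with 10% FBS were infected with DENV2 at MOI 1 for 1 h. They were then incubated for 24 h in MEM with 0.1 mM oleic acid-BSA plus test compound (5 μM in imaged wells), with 1% DMSO as negative control. Cells were PBS-washed, fixed in 4% paraformaldehyde for 10 min, and stained with ORO and DAPI. Dye was extracted in 100% isopropanol and read at A405. Duplicates were averaged.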

[4] = system: actin; conditions: read-out: IC50 of inhibition of actin polymerization; ref Dhar et al., 2015; cited from earlier work
[5] = system: DENV2 replicon; assay: microbe, parasite or virus in culture; type: cell-based; conditions: Dengue virus, DENV2, BHK-21, 24 h, read-out: EC50 (replicon)
[6] = Cell-based cytotoxicity assay; parameters: species or system Baby Hamster; conditions: hamster
[7] = system: BHK-21 cells; assay: Cell-based cytotoxicity assay; parameters: species or system Baby Hamster
[8] = read-out: IC50 (protease activity), mean ± SD of two replicates, 25 nM DENV2 protease, 25 μM substrate Bz-Nle-Lys-Arg-Arg-AMC, 30 min, inhibitor concentrations 1.56-200 μM

Chain of DENV2 NS2B-NS3pro (P14340 1476-1653): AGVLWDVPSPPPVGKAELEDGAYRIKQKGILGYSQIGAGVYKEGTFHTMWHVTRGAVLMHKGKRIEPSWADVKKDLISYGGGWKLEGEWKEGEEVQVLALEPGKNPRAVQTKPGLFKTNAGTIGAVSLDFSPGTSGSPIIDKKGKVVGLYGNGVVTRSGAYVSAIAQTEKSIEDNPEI
Chain of DENV2 NS2B-NS3pro (P14340 1398-1437): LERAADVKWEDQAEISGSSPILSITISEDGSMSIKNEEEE

Compound: COc1cc(C=CC(=O)CC(=O)C=Cc2ccc(O)c(OC)c2)ccc1O [CC1, 1,7-bis(4-hydroxy-3-methoxyphenyl)-1,6-heptadiene-3,5-dione, reference compound]
IC50 [1]: 66 ± 13.1 µM | EC50 [2]: 14 ± 4.62 µM | oleic acid-induced lipid droplets (LD), Oil Red O [3]: affected LD levels | IC50 [4]: 16 µM | EC50 [5]: 13.9 ± 2.08 µM | CC50 at 24 h ([6]; BHK-21 cells): 49 ± 8.24 µM

Compound: O=C(/C=C/c1ccc(O)cc1)CC(=O)/C=C/c1ccc(O)cc1 [CC2, Bisdemethoxycurcumin]
IC50 [1]: 36.2 ± 9.67 µM | EC50 [2]: 6.49 ± 0.22 µM | EC50 [5]: 26.4 ± 3.67 µM | CC50 at 24 h [6]: 43.4 ± 5.19 µM

IC50 [1, 8]: 43.9 ± 10.1 µM
Compound: COc1cc(/C=C2\CC/C(=C\c3ccc(O)c(OC)c3)C2=O)ccc1O [CC4]

Compound: COc1cc(C=C2CCCC(=Cc3ccc(O)c(OC)c3)C2=O)ccc1O [CC5]
IC50 [1, 8]: 61 ± 8.7 µM | CC50 [7]: 25.5 ± 2.64 µM
